Source: PubChem BioAssay (Broad Institute)
XiGFP reactiv – X-chromosome reactivation activator; XiGFP mouse fibroblasts, % GFP-positive cells imaging, 3 d; cells co-treated with 5-aza-dC sensitizer; scaled so ellipticine positive control = 100%; activation, % at 7.58 µM; actives 0.055% (n = 360,000);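 active means mean normalized replicate activation at least 10% and every replicate at or above 10%; inconclusive means only one of the two criteria met; inactive means mean below 10% and not all replicates reach 10%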;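 further: 0% = median of on-plate neutral control wells and 100% = ellipticine 6 µM median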
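Material: XiGFP fibroblasts, SV40-immortalized. Buffer or medium: DMEM plus 5-aza-dC sensitizer. Compound: single concentration per compound, delivered by pin transfer. Times: 3 days compound exposure. Controls: ellipticine 6 µM.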
PGC1a acetyl inh – modulators of PGC1a acetylation | U2OS PGC1a acetylation, AlphaScreen anti-acetyl-lysine; with virally co-expressed GCN5 acetyltransferase | inhibition, % at 15.6 µM | actives 0.17% (n = 350,000);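 active means every replicate shows inhibition of at least 40%; inconclusive means mean inhibition at least 40% but some replicate below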;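 further: 0% = neutral control wells and 100% = positive control wells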
CFTR F508del cor – correctors of CFTR F508del function in bronchial epithelial cells; CFBE cells, YFP halide quenching; stimulated with forskolin plus potentiator P3; % fluorescence drop versus neutral controls; activity (quench increase), % at 7.58 µM; AID 720511; actives 0.36% (n = 350,000);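 active means mean added fluorescence quench of at least 8% versus neutral control, with both replicates also reaching 8%; inconclusive means only one of the mean or replicate conditions met; inactive means mean below 8% and not both replicates reaching 8%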;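 further: cells transiently co-express mutant CFTR-F508del with the halide-sensitive YFP; corrector assay measuring rescue of mutant channel to the surface after 24 h compound exposure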
Cneo AK release – causes C. neoformans cell lysis; adenylate kinase release luminescence, 4 h; normalised: neutral wells 0, clomiphene wells 100; lysis activity, % at 15 µM; actives 0.2% (n = 360,000); AID 651654;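 active means mean lysis activity across replicates of at least 80%, whatever share of replicates individually reach that level; inactive means mean lysis activity below 80%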
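Assay system: Cryptococcus neoformans yeast cells / Dosing: single-point compound dose / Timing: 4 h at 37 °C static, read 1 h later / Measured by: luminescence of released adenylate kinase using an AK detection reagent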
DENV2 CPE – DENV2-induced cell death inhibition; DENV2-infected cells, cytopathic effect rescue, plate reader; CPE inhibition, % at 9.99 µM; actives 1.7% (n = 350,000); AID 651640; in the data active means CPE inhibition above about 20%, passing the limit was not always enough; inconclusive means no clear call, values can overlap the other calls; tested in BHK-21 cells;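 further: 0% = median of neutral control wells and 100% = median of positive control wells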
FN deposit inh – fibronectin deposition inhibition; AH1F fibroblasts, Alexa488-fibronectin deposition fluorescence, overnight; inhibition, % at 12.6 µM; actives 0.086% (n = 350,000); AID 743247;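 active means mean inhibition across replicates of 30% or more, regardless of how many single replicates reach that level; inconclusive means mean under 30% yet at least half of replicates reach 30%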;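 further: positive control wells lacked labelled fibronectin entirely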
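material = AH1F fibroblast monolayer depositing Alexa488-labelled fibronectin into matrix | amount = 10000 AH1F cells/well | buffer or medium = DMEM plus 2% serum, read in PBS | incubation = 1 h cell adhesion before compound, then overnight fibronectin incubation | detection = fluorescence at 485 nm excitation, 525 nm emission | evaluation = percent inhibition as loss of matrix-bound fibronectin fluorescence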
An asterisk follows results filed as active; ! = a repeat was not active. This is a sample that favours compounds with a hit; in the whole collection about 1.9% have one here.

C[C@H]1CCCCO[C@H](CN(C)C(=O)Nc2ccc(F)cc2)[C@@H](C)CN([C@@H](C)CO)C(=O)c2cc(NS(=O)(=O)c3ccccc3)ccc2O1 was read as XiGFP reactiv 1, PGC1a acetyl inh -10, CFTR F508del cor -3, Cneo AK release -4 and DENV2 CPE 53*.
CC=Cc1ccc2n(c1=O)C[C@@H]1[C@@H](CO)[C@H](C(=O)NCCC)[C@H]2N1C(=O)c1ccccc1 (mixture of isomers) was read as XiGFP reactiv 2, CFTR F508del cor 0, Cneo AK release -1 and DENV2 CPE 1.
For O=C(Cc1cccnc1)N1CC2(C1)[C@H](c1ccccc1)[C@@H](CO)N2C(=O)C1CCOCC1 the results were XiGFP reactiv 0, PGC1a acetyl inh 19, CFTR F508del cor -2, DENV2 CPE -13 and FN deposit inh -1.
For Cc1noc(C)c1NC(=O)N(C)C[C@H]1Oc2ccc(N(C)C)cc2C(=O)N([C@@H](C)CO)C[C@H]1C the results were XiGFP reactiv 0, PGC1a acetyl inh -2, CFTR F508del cor 3, Cneo AK release 9 and DENV2 CPE 21*.
For O=C(C[C@@H]1CC[C@H]2[C@@H](COC[C@H](O)CN2C(=O)Cc2ccccc2)O1)NC1CCC1 the results were XiGFP reactiv 0, PGC1a acetyl inh 1, CFTR F508del cor 2, Cneo AK release -2, DENV2 CPE 13 and FN deposit inh -2.
Screening C[C@@H]1CN([C@@H](C)CO)C(=O)c2cc(NC(=O)Nc3ccc(F)cc3)ccc2O[C@@H](C)CCCCO[C@H]1CN(C)Cc1ccc2c(c1)OCO2 returned XiGFP reactiv -1, PGC1a acetyl inh -7, CFTR F508del cor 0, Cneo AK release 4 and DENV2 CPE 22*.
For CCCN1C[C@@H](C)[C@@H](OC)CN(C)C(=O)c2ccc(NC(=O)c3cnccn3)cc2OC[C@H]1C the results were XiGFP reactiv 0, PGC1a acetyl inh 6, CFTR F508del cor -1, Cneo AK release -1, DENV2 CPE 1 and FN deposit inh 0.
Screening Cc1ccc(-c2cnc3c(c2)C(=O)N([C@H](C)CO)C[C@H](C)[C@@H](CN(C)C(=O)Cc2ccncc2)O3)cc1 returned XiGFP reactiv 0, PGC1a acetyl inh -16, CFTR F508del cor 1, Cneo AK release 39 and DENV2 CPE 27*.
For CN1C(=O)c2cc(NS(C)(=O)=O)ccc2OC[C@@H]2O[C@@H](CC(=O)O)CC[C@@H]21 the results were XiGFP reactiv 0, PGC1a acetyl inh -3, CFTR F508del cor 0, Cneo AK release 90*, DENV2 CPE -9 and FN deposit inh 12.
Screening CC[C@@H]1CC=CC[C@@H](C)Oc2ccccc2C(=O)N(C)[C@H](Cc2ccccc2)C(=O)N1 (mixture of isomers) returned XiGFP reactiv 0 and FN deposit inh -3.
N[C@@H]1CC[C@@H](CCn2cc(-c3ccccn3)nn2)O[C@H]1CO was read as XiGFP reactiv 0, PGC1a acetyl inh -3, CFTR F508del cor -1, Cneo AK release -4, DENV2 CPE 18 and FN deposit inh -10.
C[C@H](CO)N1C[C@H](C)[C@H](CN(C)CC2CC2)Oc2ccc(NC(=O)Nc3ccc(F)cc3)cc2CC1=O was read as PGC1a acetyl inh -2, CFTR F508del cor 2, Cneo AK release 4 and DENV2 CPE 42*.
Screening CC(=O)N[C@H]1C=C[C@H](CC(=O)NCc2ccc(Cl)cc2)O[C@@H]1CO returned XiGFP reactiv 0, PGC1a acetyl inh -7, CFTR F508del cor -3, Cneo AK release 0 and DENV2 CPE -7.
Screening O=C(CC(F)(F)F)N1C[C@H]2[C@@H](c3ccccc31)[C@@H](CO)N2Cc1cccnc1 returned XiGFP reactiv 0, PGC1a acetyl inh 1, CFTR F508del cor -2, Cneo AK release 4, DENV2 CPE 27* and FN deposit inh 2.
Screening O=C(C[C@H]1CC[C@@H]2[C@H](COC[C@@H](O)CN2Cc2nccs2)O1)NCc1ccc(Cl)cc1 returned XiGFP reactiv 0, PGC1a acetyl inh 6, CFTR F508del cor 0, Cneo AK release -4, DENV2 CPE 2 and FN deposit inh -3.
COc1ccc(-c2csc(CCn3nc(C)cc3C)n2)cc1OC was read as XiGFP reactiv 0, PGC1a acetyl inh 5, CFTR F508del cor 6, Cneo AK release -1, DENV2 CPE 18 and FN deposit inh 37*.
`COc1ccc(OC)c(C2C(C(=O)Nc3ccc(F)cc3)=C(C)Nc3nc(CCCO)nn32)c1` (configuration not stated) gave XiGFP reactiv 0, PGC1a acetyl inh -10, CFTR F508del cor 2, Cneo AK release -3, DENV2 CPE -8 and FN deposit inh -19.
`CC(C)CC#Cc1ccc([C@@H]2[C@H](CO)N3CCCCN(S(=O)(=O)Cc4ccccc4)C[C@@H]23)cc1` gave XiGFP reactiv 0, PGC1a acetyl inh -61, CFTR F508del cor -1, Cneo AK release 1 and DENV2 CPE 23*.
For Cc1ccc(/C=C2\CCOC2=O)cc1 the results were XiGFP reactiv 0, CFTR F508del cor 1, Cneo AK release 0, DENV2 CPE -1 and FN deposit inh -1.
Screening CCCCC(NC(=O)Cc1c(C)c2cc3c(C)c(C)oc3c(C)c2oc1=O)C(=O)O (configuration not stated) returned XiGFP reactiv 0, PGC1a acetyl inh -7, CFTR F508del cor 0, Cneo AK release -2, DENV2 CPE 5 and FN deposit inh 2.
CCOc1ccc(N(CC(=O)NC2CCCC2)S(=O)(=O)c2c(C)[nH]c(=O)[nH]c2=O)cc1 was read as XiGFP reactiv 0, PGC1a acetyl inh -3, CFTR F508del cor 3, Cneo AK release 2, DENV2 CPE 54* and FN deposit inh -4.
`C=CCN=c1scc(-c2ccccc2)n1/N=C/c1ccccn1` gave XiGFP reactiv 0, PGC1a acetyl inh -10, CFTR F508del cor 8.4*!, Cneo AK release -4, DENV2 CPE inconclusive and FN deposit inh 4.
`Cc1ccc(S(=O)(=O)N(C)C[C@H]2Oc3ccc(NC(=O)Cn4cnnn4)cc3C(=O)N([C@@H](C)CO)C[C@@H]2C)cc1` gave XiGFP reactiv -1, PGC1a acetyl inh -5, CFTR F508del cor 1 and DENV2 CPE 9.
`COc1cc(NC(=O)N2CCc3nc(Nc4cc(Cl)cc(Cl)c4)ncc3C2)cc(OC)c1OC` gave XiGFP reactiv 0, CFTR F508del cor 2, Cneo AK release -1, DENV2 CPE 47* and FN deposit inh 4.
`C[C@@H]1CN([C@H](C)CO)C(=O)Cc2cc(NC(=O)CCCCCC(=O)Nc3ccccc3N)ccc2O[C@H]1CN(C)C(=O)Nc1ccccc1` gave XiGFP reactiv 0, PGC1a acetyl inh 19, CFTR F508del cor -3, Cneo AK release 105* and DENV2 CPE -2.
